Laboratory results published in ChEMBL document CHEMBL4368912, “Discovery and Development of N-[4-(1-Cyclobutylpiperidin-4-yloxy)phenyl]-2-(morpholin-4-yl)acetamide Dihydrochloride (SUVN-G3031): A Novel, Potent, Selective, and Orally Active Histamine H3 Receptor Inverse Agonist with Robust Wake-Promoting Activity” (J Med Chem, 2019).

Key:
[1] = AUCt in Beagle dog at 3 mg/kg, po by LC-MS/MS analysis; format: ADME, organism-based, Canis lupus familiaris; conditions: in vivo
[2] = Fraction unbound in dog plasma at 1 uM by equilibrium dialysis; format: ADME, cell-free, Canis lupus familiaris
Procedure, shortened: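 Rapid equilibrium dialysis of fresh rat, dog or human plasma at a compound concentration of 1.0 µM. Unbound fraction reported as a percentage.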

[3] = Toxicity in Wistar rat assessed as effect on latency to fall at 30 to 100 mg/kg, po by rotarod test; format: organism-based; conditions: in vivo
Procedure, shortened: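 Motor coordination was assessed on the rotarod as latency to fall after oral doses of 30 and 100 mg/kg.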

[4] = Fraction unbound in rat brain at 1 uM by equilibrium dialysis; format: ADME, tissue-based
[5] = Respiratory toxicity in Wistar rat up to 90 mg/kg, po; format: organism-based; conditions: in vivo
Procedure, shortened: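 Respiratory safety was evaluated in rats given single oral doses of 10, 30 and 90 mg/kg.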

[6] = target: Cytochrome P450 2E1 (Homo sapiens, UniProt P05181); assay: Inhibition of CYP2E1 (unknown origin); format: ADME
Chain of Cytochrome P450 2E1 (P05181 whole entry): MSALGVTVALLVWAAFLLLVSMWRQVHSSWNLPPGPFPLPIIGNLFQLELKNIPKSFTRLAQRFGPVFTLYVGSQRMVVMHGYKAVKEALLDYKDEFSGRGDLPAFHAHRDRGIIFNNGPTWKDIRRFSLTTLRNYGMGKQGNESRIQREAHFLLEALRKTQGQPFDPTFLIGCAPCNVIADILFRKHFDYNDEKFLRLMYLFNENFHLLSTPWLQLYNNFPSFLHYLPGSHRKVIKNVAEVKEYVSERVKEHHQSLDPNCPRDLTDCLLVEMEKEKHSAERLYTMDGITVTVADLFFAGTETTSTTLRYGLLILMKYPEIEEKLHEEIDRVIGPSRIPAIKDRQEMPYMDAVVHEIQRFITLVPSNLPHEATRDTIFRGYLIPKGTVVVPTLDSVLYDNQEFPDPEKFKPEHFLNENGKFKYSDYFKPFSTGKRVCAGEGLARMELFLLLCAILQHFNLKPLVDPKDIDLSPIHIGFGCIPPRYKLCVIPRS

[7] = Toxicity in dog assessed as effect on heart rate at 10 to 25 mg/kg, po; format: organism-based, Canis lupus familiaris; conditions: in vivo
Procedure, shortened: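 Male dogs received oral doses of 10, 18 and 25 mg/kg. Body weight, body temperature, blood pressure, heart rate and ECG were monitored.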

[8] = Metabolic stability in dog hepatocytes after 30 mins by LC-MS/MS analysis; format: ADME, cell-based, Canis lupus familiaris, Hepatocyte; conditions: read-out: Stability
[9] = test system: Rattus norvegicus; assay: In vivo receptor occupancy at histamine 3 receptor in po dosed Wistar rat frontal cortex after 1 to 24 hrs by LC-MS/MS analysis; format: functional
[10] = test system: Rattus norvegicus; assay: Effect on locomotor activity in Wistar rat up to 100 mg/kg, po by open field test; format: ADME, organism-based; conditions: in vivo
[11] = Mutagenicity in Salmonella typhimurium TA98 in absence of metabolic activation by Ames test; format: toxicity; conditions: salmonella enterica subsp. enterica serovar typhimurium
[12] = Apparent permeability across apical to basolateral side in human Caco2 cells at 10 uM; format: ADME, cell-based; conditions: Caco-2
Procedure, shortened: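 Caco-2 monolayers; bidirectional permeability measured at 10 µM, with and without the P-gp inhibitor verapamil.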

[13] = Mutagenicity in Salmonella typhimurium TA98 in presence of metabolic activation by Ames test; format: toxicity; conditions: salmonella enterica subsp. enterica serovar typhimurium
[14] = Solubility in water; format: physicochemical
[15] = target: Cytochrome P450 2D6 (Homo sapiens, UniProt P10635); assay: Inhibition of CYP2D6 in human liver microsomes using dextromethorphan as substrate after 12 mins in presence of NADPH by LC-MS/MS analysis; format: ADME
Chain of Cytochrome P450 2D6 (P10635 whole entry): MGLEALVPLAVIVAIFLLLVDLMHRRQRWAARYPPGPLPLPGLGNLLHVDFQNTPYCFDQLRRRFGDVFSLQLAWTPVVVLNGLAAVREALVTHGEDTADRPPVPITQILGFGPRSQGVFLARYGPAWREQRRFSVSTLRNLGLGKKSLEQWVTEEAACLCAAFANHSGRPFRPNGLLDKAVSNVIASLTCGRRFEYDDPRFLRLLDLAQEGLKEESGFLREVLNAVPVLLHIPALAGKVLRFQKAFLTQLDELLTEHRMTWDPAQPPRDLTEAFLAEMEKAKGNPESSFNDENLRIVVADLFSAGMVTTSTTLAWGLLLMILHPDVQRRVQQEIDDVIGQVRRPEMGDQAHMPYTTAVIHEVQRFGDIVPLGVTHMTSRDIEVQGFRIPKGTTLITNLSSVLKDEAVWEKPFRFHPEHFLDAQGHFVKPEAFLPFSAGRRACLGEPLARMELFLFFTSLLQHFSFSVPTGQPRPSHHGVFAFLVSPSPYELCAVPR

[16] = target: T1, Cytochrome P450 2A6 (Homo sapiens, UniProt P11509); assay: Inhibition of CYP2A6 (unknown origin); format: ADME
T1 sequence (P11509 whole entry): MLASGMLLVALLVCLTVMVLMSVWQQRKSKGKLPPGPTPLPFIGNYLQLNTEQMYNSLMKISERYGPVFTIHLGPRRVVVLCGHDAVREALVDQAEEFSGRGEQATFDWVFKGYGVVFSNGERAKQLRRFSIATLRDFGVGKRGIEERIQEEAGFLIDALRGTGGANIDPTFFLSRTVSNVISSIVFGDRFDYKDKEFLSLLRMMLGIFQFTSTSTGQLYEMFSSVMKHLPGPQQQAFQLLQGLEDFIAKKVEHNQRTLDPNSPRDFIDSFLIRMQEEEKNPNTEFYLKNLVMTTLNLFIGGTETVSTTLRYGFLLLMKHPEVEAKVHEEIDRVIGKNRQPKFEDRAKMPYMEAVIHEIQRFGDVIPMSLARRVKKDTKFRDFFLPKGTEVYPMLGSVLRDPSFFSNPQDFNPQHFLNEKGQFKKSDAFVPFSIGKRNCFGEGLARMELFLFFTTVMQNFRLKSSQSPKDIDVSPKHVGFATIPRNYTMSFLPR

[17] = test system: Rattus norvegicus; assay: Effect on striatal dopamine levels in Wistar rat at 100 mg/kg, po by microdialysis; format: ADME, organism-based; conditions: in vivo
[18] = Metabolic stability in human liver microsomes in presence of NADPH after 30 mins by LC-MS/MS analysis; format: ADME, Microsome; conditions: read-out: Stability
[19] = Metabolic stability in monkey liver microsomes in presence of NADPH after 30 mins by LC-MS/MS analysis; format: ADME, Macaca mulatta, Microsome; conditions: rhesus monkey, read-out: Stability
[20] = Metabolic stability in rat hepatocytes after 30 mins by LC-MS/MS analysis; format: ADME, cell-based, Hepatocyte; conditions: read-out: Stability
[21] = Mutagenicity in Salmonella typhimurium TA100 in absence of metabolic activation by Ames test; format: toxicity; conditions: salmonella enterica subsp. enterica serovar typhimurium
Procedure, shortened: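 Reverse-mutation test in Salmonella typhimurium TA1537, TA1535, TA98 and TA100 and in E. coli WP2 uvrA, run with and without metabolic activation.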

[22] = target: Cytochrome P450 2C9 (Homo sapiens, UniProt P11712); assay: Inhibition of CYP2C9 (unknown origin); format: ADME
Chain of Cytochrome P450 2C9 (P11712 whole entry): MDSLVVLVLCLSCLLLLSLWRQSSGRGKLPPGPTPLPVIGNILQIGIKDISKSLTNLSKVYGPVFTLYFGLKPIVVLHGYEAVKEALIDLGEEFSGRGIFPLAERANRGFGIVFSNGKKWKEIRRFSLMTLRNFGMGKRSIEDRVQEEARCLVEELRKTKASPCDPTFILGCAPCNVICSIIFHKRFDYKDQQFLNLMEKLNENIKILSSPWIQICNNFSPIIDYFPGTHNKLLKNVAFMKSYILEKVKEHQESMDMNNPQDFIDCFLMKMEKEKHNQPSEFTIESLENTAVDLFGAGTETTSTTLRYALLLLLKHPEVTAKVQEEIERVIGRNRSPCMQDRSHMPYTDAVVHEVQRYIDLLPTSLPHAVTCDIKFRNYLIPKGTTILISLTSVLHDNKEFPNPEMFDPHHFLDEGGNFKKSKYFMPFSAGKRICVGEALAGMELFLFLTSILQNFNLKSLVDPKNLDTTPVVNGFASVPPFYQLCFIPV

[23] = test system: Rattus norvegicus; assay: Effect on accumbal dopamine levels in Wistar rat at 100 mg/kg, po by microdialysis; format: ADME, organism-based; conditions: in vivo
[24] = target: T2, Cytochrome P450 2B6 (Homo sapiens, UniProt P20813); assay: Inhibition of CYP2B6 (unknown origin); format: ADME
T2 sequence (P20813 whole entry): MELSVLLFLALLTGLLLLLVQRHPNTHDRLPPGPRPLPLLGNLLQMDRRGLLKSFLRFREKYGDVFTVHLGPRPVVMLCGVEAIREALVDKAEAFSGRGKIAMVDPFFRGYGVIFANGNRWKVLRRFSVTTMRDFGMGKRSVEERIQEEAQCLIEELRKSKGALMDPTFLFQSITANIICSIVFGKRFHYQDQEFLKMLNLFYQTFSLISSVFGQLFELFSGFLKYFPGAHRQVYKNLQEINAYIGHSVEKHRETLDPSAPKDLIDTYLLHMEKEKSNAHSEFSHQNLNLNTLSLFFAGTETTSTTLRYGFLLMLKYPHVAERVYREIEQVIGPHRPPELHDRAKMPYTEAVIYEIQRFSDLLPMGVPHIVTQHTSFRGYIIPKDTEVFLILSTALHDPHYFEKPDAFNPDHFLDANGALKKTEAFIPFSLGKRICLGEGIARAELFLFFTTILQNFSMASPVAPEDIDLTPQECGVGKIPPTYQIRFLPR

[25] = Lipophilicity, log D of the compound at pH 7.4; format: physicochemical; conditions: buffer
[26] = Toxicity in Wistar rat up to 100 mg/kg, po by Irwin's test; format: organism-based; conditions: in vivo
Procedure, shortened: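 CNS safety was screened with a modified Irwin's test at oral doses up to 100 mg/kg.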

[27] = test system: CHO-K1; assay: Cytotoxicity in CHOK1 cells up to 300 uM incubated for 24 hrs by MTT assay; format: cell-based, Cricetulus griseus; conditions: chinese hamster, cho-k1, 24 h
[28] = Clearance in Beagle dog at 1 mg/kg, iv by LC-MS/MS analysis; format: ADME, organism-based, Canis lupus familiaris; conditions: in vivo
[29] = Clearance in Wistar rat at 1 mg/kg, iv by LC-MS/MS analysis; format: ADME, organism-based; conditions: in vivo
Procedure, shortened: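 Fasted male Wistar rats dosed i.v. in water for injection at 2 mL/kg. Clearance and half-life derived from the i.v. plasma profile.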

[30] = Partition coefficient, log P of the compound; format: physicochemical; conditions: octanol/water
[31] = Mutagenicity in Salmonella typhimurium TA1535 in absence of metabolic activation by Ames test; format: toxicity; conditions: salmonella enterica subsp. enterica serovar typhimurium
[32] = target: Voltage-gated inwardly rectifying potassium channel KCNH2 (Homo sapiens, UniProt Q12809); assay: Inhibition of human ERG expressed in HEK293 cells by whole-cell patch clamp assay; format: cell-based
Chain of Voltage-gated inwardly rectifying potassium channel KCNH2 (Q12809 whole entry): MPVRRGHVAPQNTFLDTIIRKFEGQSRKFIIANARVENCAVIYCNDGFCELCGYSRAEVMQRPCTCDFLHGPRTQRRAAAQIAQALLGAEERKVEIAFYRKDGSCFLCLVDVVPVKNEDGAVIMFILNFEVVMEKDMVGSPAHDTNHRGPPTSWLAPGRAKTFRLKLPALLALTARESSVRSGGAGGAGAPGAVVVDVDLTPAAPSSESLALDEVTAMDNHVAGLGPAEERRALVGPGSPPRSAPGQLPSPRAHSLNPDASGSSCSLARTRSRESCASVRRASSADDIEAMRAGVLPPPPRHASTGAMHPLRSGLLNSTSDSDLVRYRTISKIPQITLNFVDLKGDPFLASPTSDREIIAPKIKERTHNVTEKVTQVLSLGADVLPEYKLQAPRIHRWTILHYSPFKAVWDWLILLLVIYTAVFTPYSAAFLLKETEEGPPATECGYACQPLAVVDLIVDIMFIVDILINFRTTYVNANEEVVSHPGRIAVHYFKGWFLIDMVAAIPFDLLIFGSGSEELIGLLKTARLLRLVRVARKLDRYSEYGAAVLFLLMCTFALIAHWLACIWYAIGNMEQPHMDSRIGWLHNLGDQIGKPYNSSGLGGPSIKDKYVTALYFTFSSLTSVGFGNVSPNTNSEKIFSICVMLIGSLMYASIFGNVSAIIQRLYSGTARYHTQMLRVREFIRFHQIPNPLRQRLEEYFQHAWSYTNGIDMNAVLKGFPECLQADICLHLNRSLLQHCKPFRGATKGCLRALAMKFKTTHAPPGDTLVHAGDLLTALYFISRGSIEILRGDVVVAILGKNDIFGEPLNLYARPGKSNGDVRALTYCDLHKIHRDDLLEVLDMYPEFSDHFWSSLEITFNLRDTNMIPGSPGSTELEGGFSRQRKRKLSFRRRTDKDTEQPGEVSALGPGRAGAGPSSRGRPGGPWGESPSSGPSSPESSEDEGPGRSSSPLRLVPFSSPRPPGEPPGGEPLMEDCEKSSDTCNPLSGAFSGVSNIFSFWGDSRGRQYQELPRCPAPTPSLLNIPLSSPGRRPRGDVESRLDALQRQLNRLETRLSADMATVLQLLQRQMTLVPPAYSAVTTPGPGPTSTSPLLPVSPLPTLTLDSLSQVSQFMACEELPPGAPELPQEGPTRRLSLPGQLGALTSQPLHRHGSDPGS

Cl.Cl.O=C(CN1CCOCC1)Nc1ccc(OC2CCN(C3CCC3)CC2)cc1
AUC(0-t) [1]: 1120 ng·h/mL | fraction unbound at 1 µM [2]: 0.52 | Activity [3]: Non-Toxic | fraction unbound at 1 µM [4]: 0.57 | Activity [5]: Non-Toxic | IC50 [6]: > 10 µM | Activity [7]: Non-Toxic | remaining at 0.5 h [8]: 33% | ED50 [9]: 0.24 mg/kg | ED80 [9]: 3.05 mg/kg | Occ [9]: Dose-dependent effect | Activity [10]: Non-Toxic | Activity [11]: Non-Toxic | Papp A→B at 10 µM [12]: 30.8 ×10⁻⁶ cm/s | Activity [13]: Non-Toxic | solubility [14]: 730 mg/mL | IC50 [15]: > 45 µM | IC50 [16]: > 45 µM | Activity [17]: Non-Toxic | remaining at 0.5 h [18]: < 5% | remaining at 0.5 h [19]: 35% | remaining at 0.5 h [20]: 37% | Activity [21]: Non-Toxic | IC50 [22]: > 45 µM | Activity [23]: Non-Toxic | IC50 [24]: > 45 µM | logD [25]: 0.4 | Activity [26]: Non-Toxic | Activity [27]: Non-Toxic | clearance [28]: 36 mL/min/kg | clearance [29]: 63 mL/min/kg | logP [30]: 2.2 | Activity [31]: Non-Toxic | IC50 [32]: > 10 µM
